Results published in ChEMBL document CHEMBL1139875, “Discovery of 4-aminobutyric acid derivatives possessing anticonvulsant and antinociceptive activities: a hybrid pharmacophore approach” (2007).
Calls of active or inactive are those of the source. The rule behind the calls is not given here.

How the values were obtained:
Mus musculus [1] = assay: Anticonvulsant activity in Swiss Albino mouse at 300 mg/kg, ip after 0.5 hr by MES test; type: functional, organism-based; design: dose 300 mg/kg
Procedure, shortened: (§1)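 Mice (Swiss, 20-25 g) given i.p. doses of 30, 100 and 300 mg/kg under ADD program protocols, three per group, examined at 0.5 and 4 h in MES, scPTZ, scSTY or scPIC seizure tests. Value is the minimum dose protecting half or more of the mice.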

Mus musculus [2] = assay: Anticonvulsant activity in Swiss Albino mouse at 300 mg/kg, ip after 4 hrs by MES test; type: functional, organism-based; design: dose 300 mg/kg; procedure, shortened: as §1
Mus musculus [3] = assay: Anticonvulsant activity in Swiss Albino mouse at 300 mg/kg, ip after 0.5 hr by scPTZ test; type: functional, organism-based; design: dose 300 mg/kg; procedure, shortened: as §1
Mus musculus [4] = assay: Anticonvulsant activity in Swiss Albino mouse at 300 mg/kg, ip after 0.5 hr by scSTY test; type: functional, organism-based; design: dose 300 mg/kg; procedure, shortened: as §1
Mus musculus [5] = assay: Anticonvulsant activity in Swiss Albino mouse at 300 mg/kg, ip after 4 hrs by scSTY test; type: functional, organism-based; design: dose 300 mg/kg; procedure, shortened: as §1
Mus musculus [6] = assay: Anticonvulsant activity in Swiss Albino mouse at 300 mg/kg, ip after 0.5 hr by scPIC test; type: functional, organism-based; design: dose 300 mg/kg; procedure, shortened: as §1
Mus musculus [7] = assay: Anticonvulsant activity in Swiss Albino mouse at 300 mg/kg, ip after 4 hrs by scPIC test; type: functional, organism-based; design: dose 300 mg/kg; procedure, shortened: as §1
Mus musculus [8] = assay: Neurotoxicity in Swiss Albino mouse at 300 mg/kg, ip after 0.5 hr by rotarod test; type: functional, organism-based; design: dose 300 mg/kg
Procedure, shortened: (§2)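 Swiss mice (20-25 g) are trained on an accelerating rotorod (10 rpm, 3.2 cm rod), then injected i.p. at 30, 100 or 300 mg/kg, with three per group. Neurotoxicity means failure to keep equilibrium for at least 1 min in each of three trials, checked at 0.5 and 4 h. The value reported is the minimum dose affecting half or more of the mice.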

Mus musculus [9] = assay: Neurotoxicity in Swiss Albino mouse at 300 mg/kg, ip after 4 hrs by rotarod test; type: functional, organism-based; design: dose 300 mg/kg; procedure, shortened: as §2
Mus musculus [10] = assay: Analgesic activity in Swiss Albino mouse assessed as number of acetic acid-induced writhing per 30 min after 100 mg/kg, ip; type: functional; details: route intraperitoneal
Procedure, shortened: (§3)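 Mice in groups of six dosed i.p. at 100 mg/kg, controls receiving 30% v/v PEG 400 in water. Writhing induced by i.p. 0.1 mL of 3% v/v acetic acid 1 h after drug. Writhes (abdominal stretch with at least one hind limb extended) counted over 30 min; % inhibition calculated. Mean ± SEM, Student's t test.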

Mus musculus [11] = assay: Analgesic activity in Swiss Albino mouse assessed as inhibition of acetic acid-induced writhing responses at 100 mg/kg, ip; type: functional; details: route intraperitoneal; procedure, shortened: as §3
Rattus norvegicus [12] = assay: Anti-dynamic allodynia effect in Sprague-Dawley rat SNL model assessed as latency to paw withdrawal 100 mg/kg, ip after 0.5 hr; type: functional; details: route intraperitoneal
Procedure, shortened: (§4)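 Left L5 spinal nerve ligation rats, tested preoperatively and 9 days postoperatively, then given 100 mg/kg i.p. (vehicle 30% v/v PEG 400 in water). After 10 min acclimatization, plantar surface of affected paw stroked mildly with a cotton-bud; paw lift response recorded. n = 4; retested 0.5-2.5 h post-dose.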

Rattus norvegicus [13] = assay: Anti-dynamic allodynia effect in Sprague-Dawley rat SNL model assessed as latency to paw withdrawal 100 mg/kg, ip after 1 hr; type: functional; details: route intraperitoneal; procedure, shortened: as §4
Rattus norvegicus [14] = assay: Anti-dynamic allodynia effect in Sprague-Dawley rat SNL model assessed as latency to paw withdrawal 100 mg/kg, ip after 1.5 hrs; type: functional; details: route intraperitoneal; procedure, shortened: as §4
Rattus norvegicus [15] = assay: Anti-dynamic allodynia effect in Sprague-Dawley rat SNL model assessed as latency to paw withdrawal 100 mg/kg, ip after 2 hrs; type: functional; details: route intraperitoneal; procedure, shortened: as §4
Rattus norvegicus [16] = assay: Anti-dynamic allodynia effect in Sprague-Dawley rat SNL model assessed as latency to paw withdrawal 100 mg/kg, ip after 2.5 hrs; type: functional; details: route intraperitoneal; procedure, shortened: as §4
Rattus norvegicus [17] = assay: Anti-cold allodynia effect in Sprague-Dawley rat SNL model assessed as duration of paw withdrawal 100 mg/kg, ip after 0.5 hr; type: functional; details: route intraperitoneal
Procedure, shortened: (§5)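 Left L5 spinal nerve ligation under pentobarbital (65 mg/kg i.p.). Allodynic rats dosed i.p. 100 mg/kg, vehicle 30% v/v PEG 400 in water. Acetone (100-200 µL) misted onto midplantar affected paw after 10 min acclimatization; paw withdrawal duration, mean of three samples at least 3 min apart; n = 4 rats.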

Rattus norvegicus [18] = assay: Anti-cold allodynia effect in Sprague-Dawley rat SNL model assessed as duration of paw withdrawal 100 mg/kg, ip after 1 hrs; type: functional; details: route intraperitoneal; procedure, shortened: as §5
Rattus norvegicus [19] = assay: Anti-cold allodynia effect in Sprague-Dawley rat SNL model assessed as duration of paw withdrawal 100 mg/kg, ip after 1.5 hrs; type: functional; details: route intraperitoneal; procedure, shortened: as §5
Rattus norvegicus [20] = assay: Anti-cold allodynia effect in Sprague-Dawley rat SNL model assessed as duration of paw withdrawal 100 mg/kg, ip after 2 hrs; type: functional; details: route intraperitoneal; procedure, shortened: as §5
Rattus norvegicus [21] = assay: Anti-cold allodynia effect in Sprague-Dawley rat SNL model assessed as duration of paw withdrawal 100 mg/kg, ip after 2.5 hrs; type: functional; details: route intraperitoneal; procedure, shortened: as §5
Rattus norvegicus [22] = assay: Antihyperalgesic effects in Sprague-Dawley rat CCI model assessed as duration of paw withdrawal at 100 mg/kg, ip after 0.5 hr; type: functional; details: route intraperitoneal
Rattus norvegicus [23] = assay: Antihyperalgesic effects in Sprague-Dawley rat CCI model assessed as duration of paw withdrawal at 100 mg/kg, ip after 1 hr; type: functional; details: route intraperitoneal
Rattus norvegicus [24] = assay: Antihyperalgesic effects in Sprague-Dawley rat CCI model assessed as duration of paw withdrawal at 100 mg/kg, ip after 1.5 hrs; type: functional; details: route intraperitoneal
Rattus norvegicus [25] = assay: Antihyperalgesic effects in Sprague-Dawley rat CCI model assessed as duration of paw withdrawal at 100 mg/kg, ip after 2 hrs; type: functional; details: route intraperitoneal
Rattus norvegicus [26] = assay: Antihyperalgesic effects in Sprague-Dawley rat CCI model assessed as duration of paw withdrawal at 100 mg/kg, ip after 2.5 hrs; type: functional; details: route intraperitoneal
Rattus norvegicus [27] = assay: Effect on spontaneous pain in Sprague-Dawley rat SNL model assessed as duration of paw withdrawal at 100 mg/kg, ip after 0.5 hr; type: functional; details: route intraperitoneal
Procedure, shortened: (§6)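 Rats underwent left L5 spinal nerve ligation (Kim and Chung) under i.p. pentobarbital (65 mg/kg). Spontaneous pain is recorded for 5 min after 10 min acclimatization, as cumulative duration the ipsilateral paw is lifted, excluding locomotor lifts. Dosing is 100 mg/kg i.p. in 30% v/v PEG 400/water, with testing at 0.5–2.5 h. Four rats, mean ± SEM versus predrug, one-way ANOVA with Bonferroni.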

Rattus norvegicus [28] = assay: Effect on spontaneous pain in Sprague-Dawley rat SNL model assessed as duration of paw withdrawal at 100 mg/kg, ip after 1 hr; type: functional; details: route intraperitoneal; procedure, shortened: as §6
Rattus norvegicus [29] = assay: Effect on spontaneous pain in Sprague-Dawley rat SNL model assessed as duration of paw withdrawal at 100 mg/kg, ip after 1.5 hrs; type: functional; details: route intraperitoneal; procedure, shortened: as §6
Rattus norvegicus [30] = assay: Effect on spontaneous pain in Sprague-Dawley rat SNL model assessed as duration of paw withdrawal at 100 mg/kg, ip after 2 hrs; type: functional; details: route intraperitoneal; procedure, shortened: as §6
Rattus norvegicus [31] = assay: Effect on spontaneous pain in Sprague-Dawley rat SNL model assessed as duration of paw withdrawal at 100 mg/kg, ip after 2.5 hrs; type: functional; details: route intraperitoneal; procedure, shortened: as §6
Rattus norvegicus [32] = organism: Rattus norvegicus; assay: Anti-dynamic allodynic effect in Sprague-Dawley rat CCI model assessed as latency to paw withdrawal after 0.5 hr; type: functional
Procedure, shortened: (§7)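 Rats with sciatic nerve chronic constriction injury (pentobarbital 65 mg/kg i.p. anaesthesia), baseline and day 9 testing, then drug per randomization table. After 10 min acclimatization, affected plantar surface stroked mildly with a cotton-bud; paw lift recorded. n = 4; retested 0.5-2.5 h post-dose.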

Rattus norvegicus [33] = organism: Rattus norvegicus; assay: Anti-dynamic allodynic effect in Sprague-Dawley rat CCI model assessed as latency to paw withdrawal after 1 hr; type: functional; procedure, shortened: as §7
Rattus norvegicus [34] = organism: Rattus norvegicus; assay: Anti-dynamic allodynic effect in Sprague-Dawley rat CCI model assessed as latency to paw withdrawal after 1.5 hr; type: functional; procedure, shortened: as §7
Rattus norvegicus [35] = organism: Rattus norvegicus; assay: Anti-dynamic allodynic effect in Sprague-Dawley rat CCI model assessed as latency to paw withdrawal after 2 hr; type: functional; procedure, shortened: as §7
Rattus norvegicus [36] = organism: Rattus norvegicus; assay: Anti-dynamic allodynic effect in Sprague-Dawley rat CCI model assessed as latency to paw withdrawal after 2.5 hr; type: functional; procedure, shortened: as §7

O=C(O)CCCNC(=O)N/N=C(\c1ccccc1)c1ccc(Br)cc1
Activity (Mus musculus [1]): Active
Activity (Mus musculus [2]): inactive
Activity (Mus musculus [3]): inactive
Activity (Mus musculus [4]): Active
Activity (Mus musculus [5]): Active
Activity (Mus musculus [6]): inactive
Activity (Mus musculus [7]): inactive
Activity (Mus musculus [8]): inactive
Activity (Mus musculus [9]): inactive
Activity (Mus musculus [10]): 21
inhibition in vivo at 100 mg/kg (Mus musculus [11]): 89%
Activity (Rattus norvegicus [12]): 9.8 s
Activity (Rattus norvegicus [13]): 10.6 s
Activity (Rattus norvegicus [14]): 10.8 s
Activity (Rattus norvegicus [15]): 10.3 s
Activity (Rattus norvegicus [16]): 10.23 s
Activity (Rattus norvegicus [17]): 19.1 s
Activity (Rattus norvegicus [18]): 23.8 s
Activity (Rattus norvegicus [19]): 11.8 s
Activity (Rattus norvegicus [20]): 10.8 s
Activity (Rattus norvegicus [21]): 10.2 s
Activity (Rattus norvegicus [22]): 20.5 s
Activity (Rattus norvegicus [23]): 8.5 s
Activity (Rattus norvegicus [24]): 5.1 s
Activity (Rattus norvegicus [25]): 7.3 s
Activity (Rattus norvegicus [26]): 5.6 s
Activity (Rattus norvegicus [27]): 25.1 s
Activity (Rattus norvegicus [28]): 28.5 s
Activity (Rattus norvegicus [29]): 23.1 s
Activity (Rattus norvegicus [30]): 10.1 s
Activity (Rattus norvegicus [31]): 8.7 s
Activity (Rattus norvegicus [32]): 11.4 s
Activity (Rattus norvegicus [33]): 10.3 s
Activity (Rattus norvegicus [34]): 10.6 s
Activity (Rattus norvegicus [35]): 10.9 s
Activity (Rattus norvegicus [36]): 11.3 s
